# Results of several laboratories.
# Lines come from different studies, so protocols differ.
# Target: Protein kinase C gamma type (PRKCG, Homo sapiens, UniProt P05129)
Structure (SMILES),assay,conditions,measurement,result
CN1CC(Oc2cnc(C#N)cc2-c2ccn3nc(NC(=O)C4CC4)cc3c2)C1,"enzyme activity, inhibitor",1 µM,inhibition,1%
N#CCCc1ccc2c(c1)-c1[nH]c3ccc([N+](=O)[O-])cc3c1CC(=O)N2,cell-free assay,0.5 µM,remaining signal,93.3%
Cc1cc(NC(=O)c2cccc3cc(-c4cccc5[nH]nc(N)c45)ccc23)ccc1F,"enzyme activity, inhibitor",0.1 µM,activity vs control,92%
CC(C)(O)[C@H]1CC[C@H](Nc2ccc3ncc(-c4cccc(C(F)(F)F)c4)n3n2)CC1,"enzyme activity, inhibitor",1 µM,remaining activity,99%
COc1cc2ncnc(Nc3ccc(Oc4ccccc4)c(C)c3C)c2cc1OC,"enzyme activity, inhibitor",1 µM,inhibition,1%
Cc1ccc(Nc2nccc(N(C)c3ccc4c(C)n(C)nc4c3)n2)cc1S(N)(=O)=O,"enzyme activity, inhibitor",10 µM,inhibition,45%
O=C(Nc1cnn(-c2csc(C(=O)NC3COC3)c2)c1)Nc1ccccc1Cl,"enzyme activity, inhibitor",5 µM,remaining activity,98%
FC(F)(F)Oc1cccc(-c2cnc3ccc(-c4ccncc4)nn23)c1,"enzyme activity, inhibitor, radiometric",5 µM,activity vs control,76%
CCCOc1ccc(OC)c(F)c1C(=O)c1ccc(C(=O)N[C@@H]2CNC[C@H]2NC(=O)c2ccc3[nH]ncc3c2)cc1,"enzyme activity, inhibitor",10 µM,remaining activity,73%
Cc1sc(C(=O)NC2COC2)cc1-n1cc(NC(=O)Nc2c(F)cccc2Cl)cn1,"enzyme activity, inhibitor",10 µM,remaining activity,102%
COc1cc(Nc2cnc(C#N)c(O[C@H](C)CN(C)C)n2)ncc1-c1cnn(C)c1,"enzyme activity, inhibitor, radiometric",10 µM,remaining activity,80%
COc1cc(/C=C/C(=O)CC(=O)/C=C/c2ccc(O)c(OC)c2)ccc1O,"enzyme activity, inhibitor",1 µM,activity vs control,85%
Cc1cnc(NC2CCOCC2)nc1-n1cnc(C(=O)NC(CN)c2cc(F)cc(Cl)c2)c1 (stereo not shown),"enzyme activity, inhibitor, radiometric",1 µM,remaining activity,85%
CCCS(=O)(=O)Nc1ccc(F)c(C(=O)c2c[nH]c3ncc(-c4ccc(Cl)cc4)cc23)c1F,"enzyme activity, inhibitor",1 µM,inhibition,< 20%
C[C@@H](N)[C@H]1CC[C@H](C(=O)Nc2ccncc2)CC1,"enzyme activity, inhibitor, TR-FRET",10 µM,inhibition,6.8%
CC(C)(C)c1nc2c(s1)c1nc(N)ncc1c1ccc(NS(=O)(=O)c3c(F)cccc3F)c(F)c12,"enzyme activity, inhibitor, radiometric",1 µM,remaining activity,103%
